Measurements as given in ChEMBL document CHEMBL1128272, “Stereoselective LSD-like activity in a series of d-lysergic acid amides of (R)- and (S)-2-aminoalkanes” (J Med Chem, 1995).
pKi: −log10 of the molar value. Calls of active or inactive are those of the source. The calls are words filed in the database; no cut-off is given here.

Columns and labels:
[1] = biological target: T1, 5-hydroxytryptamine receptor 1A (Rattus norvegicus, UniProt P19327); experiment: Binding affinity was measured against 5-hydroxytryptamine 1A receptor by displacement of [3H]8-OH-DPAT by lysergic acid amides
T1 sequence (P19327 whole entry): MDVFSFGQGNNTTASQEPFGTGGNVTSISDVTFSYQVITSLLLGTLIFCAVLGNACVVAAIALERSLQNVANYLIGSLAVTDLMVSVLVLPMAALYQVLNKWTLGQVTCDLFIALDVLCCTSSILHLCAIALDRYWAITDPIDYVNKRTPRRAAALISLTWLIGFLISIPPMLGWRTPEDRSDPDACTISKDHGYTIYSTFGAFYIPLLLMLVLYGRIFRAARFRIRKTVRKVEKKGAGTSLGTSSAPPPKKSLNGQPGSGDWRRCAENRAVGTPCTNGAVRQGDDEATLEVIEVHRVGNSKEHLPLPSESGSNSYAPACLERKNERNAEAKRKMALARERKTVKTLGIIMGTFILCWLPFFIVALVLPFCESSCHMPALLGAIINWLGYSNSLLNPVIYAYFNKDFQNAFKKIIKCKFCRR
Method in brief: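 Rat hippocampal membranes from pooled male Sprague-Dawley rats, preincubated at 37 °C, in 50 mM Tris HCl (pH 7.4) with 0.5 mM Na2EDTA, 0.1% ascorbate and 10 μM pargyline. Competition against 0.75 nM [3H]-8-OH-DPAT for 10 min at 37 °C, then GF/C filtration and scintillation counting. Triplicates. Three to four experiments combined, analysed with EBDA/LIGAND.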

[2] = biological target: 5-hydroxytryptamine receptor 2A (Rattus norvegicus, UniProt P14842); experiment: Binding affinity was measured against 5-hydroxytryptamine 2A receptor by displacement of [3H]- ketanserin by lysergic acid amides
Chain of 5-hydroxytryptamine receptor 2A (P14842 whole entry): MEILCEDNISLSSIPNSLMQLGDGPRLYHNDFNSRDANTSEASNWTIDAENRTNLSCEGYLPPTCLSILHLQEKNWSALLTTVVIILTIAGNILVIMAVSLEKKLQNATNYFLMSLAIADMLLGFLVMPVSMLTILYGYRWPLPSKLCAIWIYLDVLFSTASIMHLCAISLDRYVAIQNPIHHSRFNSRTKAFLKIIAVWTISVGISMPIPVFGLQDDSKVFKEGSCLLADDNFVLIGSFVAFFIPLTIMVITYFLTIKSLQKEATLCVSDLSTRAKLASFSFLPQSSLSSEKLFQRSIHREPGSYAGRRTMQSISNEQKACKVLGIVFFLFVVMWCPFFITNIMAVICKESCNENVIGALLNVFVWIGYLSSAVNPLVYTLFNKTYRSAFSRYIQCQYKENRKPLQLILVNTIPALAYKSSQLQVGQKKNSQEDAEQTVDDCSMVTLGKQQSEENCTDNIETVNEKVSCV
Method in brief: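 Rat frontal cortex membranes from pooled male Sprague-Dawley rats, preincubated at 37 °C, in 50 mM Tris HCl (pH 7.4) with 0.5 mM Na2EDTA, 0.1% ascorbate, 10 μM pargyline and 5.7 mM CaCl2. Triplicates. Three to four experiments combined.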

Rattus norvegicus [3] = experiment: Compound was tested for its effect on animals. Value reported as number of rats disrupted in trained rats at a dose of 465 (nmol/kg); format: functional
Method in brief: (§1)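 Two-lever drug discrimination in food-restricted rats (~80% free-feeding weight) trained on FR 50 to tell saline from LSD tartrate (186 nmol/kg, 0.08 mg/kg ip, 30 min pre-session). Test drugs were given ip in saline, 1 mL/kg. Test sessions ran under extinction, ending at 50 presses on either lever. Testing required 85% training accuracy. Counts of rats tested and disrupted were recorded, plus the percentage selecting the drug lever.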

Rattus norvegicus [4] = experiment: Compound was tested for its effect on animals. Value reported as number of rats disrupted in trained rats at a dose of 47 (nmol/kg); format: functional; method in brief: as §1
Rattus norvegicus [5] = experiment: Compound was tested for its effect on animals. Value reported as number of rats disrupted in trained rats at a dose of 93 (nmol/kg); format: functional; method in brief: as §1
Rattus norvegicus [6] = experiment: Compound was tested for its effect on animals. Value reported as number of rats disrupted in trained rats at a dose of 372 (nmol/kg); format: functional; method in brief: as §1
Rattus norvegicus [7] = experiment: Compound was tested for its effect on animals. Value reported as number of rats disrupted in trained rats at a dose of 186 (nmol/kg); format: functional; method in brief: as §1
Rattus norvegicus [8] = experiment: Compound was tested for its effect on animals. Value reported as number of rats disrupted in trained rats at a dose of 290 (nmol/kg); format: functional; method in brief: as §1
Rattus norvegicus [9] = experiment: Effective dose in trained rats was determined at a dose of 47 (nmol/kg); format: functional
Rattus norvegicus [10] = experiment: Percentage of animals selecting drug lever in trained rats at a dose 372 (nmol/kg); format: functional; method in brief: as §1
Rattus norvegicus [11] = experiment: Percentage of animals selecting drug lever in trained rats at a dose 465 (nmol/kg); format: functional
Method in brief: (§2)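 Drug-naive rats held at about 80% of free-feeding weight were trained on a two-lever FR50 food schedule to tell ip LSD tartrate (186 nmol/kg, 0.08 mg/kg) from saline, given 30 min before sessions. Test drugs were given ip in saline (1 mL/kg). Tests ran under extinction and ended at 50 presses on either lever. Rats had to hold 85% correct on training days. Read-out was % selecting the drug lever per dose.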

Rattus norvegicus [12] = experiment: Percentage of animals selecting drug lever in trained rats at a dose 93 (nmol/kg); format: functional; method in brief: as §2
Rattus norvegicus [13] = experiment: Percentage of animals selecting drug lever in trained rats at a dose 290 (nmol/kg); format: functional; method in brief: as §1
Rattus norvegicus [14] = experiment: Potency in trained rats was determined with relative to reference compound […] at a dose of 186 (nmol/kg); format: functional
Rattus norvegicus [15] = experiment: Compound was tested for its effect on animals. Value reported as number of rats disrupted in trained rats at a dose of 86 (nmol/kg); format: functional; method in brief: as §1
Rattus norvegicus [16] = experiment: Compound was tested for its effect on animals. Value reported as number of rats disrupted in trained rats at a dose of 426 (nmol/kg); format: functional; method in brief: as §1
Rattus norvegicus [17] = experiment: Compound was tested for its effect on animals. Value reported as number of rats disrupted in trained rats at a dose of 171 (nmol/kg); format: functional; method in brief: as §1
Rattus norvegicus [18] = experiment: Compound was tested for its effect on animals. Value reported as number of rats disrupted in trained rats at a dose of 213 (nmol/kg); format: functional; method in brief: as §1
Rattus norvegicus [19] = experiment: Effective dose in trained rats was determined at a dose of 86 (nmol/kg); format: functional, organism-based
Rattus norvegicus [20] = experiment: Compound was tested for its effect on animals. Value reported as number of rats disrupted in trained rats at a dose of 128 (nmol/kg); format: functional; method in brief: as §1
Rattus norvegicus [21] = experiment: Percentage of animals selecting drug lever in trained rats at a dose 426 (nmol/kg); format: functional; method in brief: as §1
Rattus norvegicus [22] = experiment: Percentage of animals selecting drug lever in trained rats at a dose 86 (nmol/kg); format: functional; method in brief: as §2
Rattus norvegicus [23] = experiment: Percentage of animals selecting drug lever in trained rats at a dose 128 (nmol/kg); format: functional; method in brief: as §1
Rattus norvegicus [24] = experiment: Percentage of animals selecting drug lever in trained rats at a dose 171 (nmol/kg); format: functional; method in brief: as §1
Rattus norvegicus [25] = experiment: Percentage of animals selecting drug lever in trained rats at a dose 213 (nmol/kg); format: functional; method in brief: as §1
Rattus norvegicus [26] = experiment: Compound was tested for its effect on animals. Value reported as number of rats disrupted in trained rats at a dose of 639 (nmol/kg); format: functional; method in brief: as §1
Rattus norvegicus [27] = experiment: Effective dose in trained rats was determined at a dose of 213 (nmol/kg); format: functional, organism-based
Rattus norvegicus [28] = experiment: Percentage of animals selecting drug lever in trained rats at a dose 639 (nmol/kg); format: functional; method in brief: as §2

CCCCC[C@@H](C)NC(=O)[C@@H]1C=C2c3cccc4[nH]cc(c34)C[C@H]2N(C)C1
pKi [1]: 8.48
pKi [2]: 7.10

CC[C@@H](C)NC(=O)[C@@H]1C=C2c3cccc4[nH]cc(c34)C[C@H]2N(C)C1
pKi [1]: 8.34
pKi [2]: 7.47
D (Rattus norvegicus [3]): 10%
D (Rattus norvegicus [4]): 10%
D (Rattus norvegicus [5]): 0%
D (Rattus norvegicus [6]): 0%
D (Rattus norvegicus [7]): 27%
D (Rattus norvegicus [8]): 10%
ED50 (Rattus norvegicus [9]): 0.124 µmol/kg
SDL (Rattus norvegicus [10]): 75%
SDL (Rattus norvegicus [11]): 100%
SDL (Rattus norvegicus [12]): 50%
SDL (Rattus norvegicus [13]): 67%
Potency (Rattus norvegicus [14]): 0.39

CCCCCC(C)NC(=O)[C@@H]1C=C2c3cccc4[nH]cc(c34)C[C@H]2N(C)C1 (stereo not given in full)
pKi [1]: 7.85
pKi [2]: 6.45

CCCC[C@@H](C)NC(=O)[C@@H]1C=C2c3cccc4[nH]cc(c34)C[C@H]2N(C)C1
pKi [1]: 9.49
pKi [2]: 7.80
D (Rattus norvegicus [15]): 10%
D (Rattus norvegicus [16]): 0%
D (Rattus norvegicus [17]): 0%
D (Rattus norvegicus [18]): 27%
ED50 (Rattus norvegicus [19]): Weak activity
D (Rattus norvegicus [20]): 0%
SDL (Rattus norvegicus [21]): 0%
SDL (Rattus norvegicus [22]): 22%
SDL (Rattus norvegicus [23]): 40%
SDL (Rattus norvegicus [24]): 55%
SDL (Rattus norvegicus [25]): 50%

CCCCC(C)NC(=O)[C@@H]1C=C2c3cccc4[nH]cc(c34)C[C@H]2N(C)C1 (stereo not given in full)
pKi [1]: 8.31
pKi [2]: 7.26
D (Rattus norvegicus [26]): 12.5%
D (Rattus norvegicus [16]): 30%
D (Rattus norvegicus [18]): 30%
ED50 (Rattus norvegicus [27]): inactive
SDL (Rattus norvegicus [21]): 0%
SDL (Rattus norvegicus [28]): 0%
SDL (Rattus norvegicus [25]): 29%
